Measurements: ChEMBL document CHEMBL3860039, “Structure-Activity Relationship and Signaling of New Chimeric CXCR4 Agonists” (J Med Chem, 2016)

How the values were obtained:
Assay type in all cases: cell-based
[1] = target: T1, C-X-C chemokine receptor type 4 (Homo sapiens, UniProt P61073); experiment: Displacement of [125I]-CXCL12 from HA-tagged human recombinant CXCR4 expressed in HEK293 cells incubated for 1 hr by gamma-radiation counting analysis
[2] = target: T1, C-X-C chemokine receptor type 4; experiment: Agonist activity at CXCR4 in human REH cells assessed as induction of chemotaxis incubated for 3 hrs by transwell migration assay
Method in brief: (§1)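 REH acute lymphoblastic B-cell leukaemia cells washed in RPMI; 100 000 cells in RPMI + 0.2% BSA seeded on top of 5 μm pore polycarbonate transwell, peptide dilutions in same medium in bottom chamber; 3 h, 37 °C, 5% CO2. Migrated cells in lower chamber counted by automated counter, expressed as % of seeded cells; peak = concentration giving maximal migration. Three experiments in triplicate.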

[3] = target: T1, C-X-C chemokine receptor type 4; experiment: Agonist activity at HA-tagged human CXCR4 receptor expressed in HEK293 cells co-transfected with Galphai1-91-RlucII, Gbeta1, and GFP10-G-gamma1 incubated for 7 mins by Galpha1 protein activation-based BRET assay
Method in brief: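 HEK293 cells (3 × 10^6 per 100 mm dish) co-transfected via polyethylenimine with HA-hCXCR4 plus Gαi1-91-RlucII, Gβ1, GFP10-Gγ1; replated at 24 h, 100 000 cells/well. At 48 h, washed in HBSS/0.1% BSA, exposed to ligand 10−12 to 10−5 M for 7 min, then coelenterazine-400A 5 μM final; BRET2 515/400 nm ratio. EC50 (Gαi dissociation) and Emax from three experiments in triplicate.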

[4] = target: T1, C-X-C chemokine receptor type 4; experiment: Agonist activity at CXCR4 in human REH cells assessed as optimal concentration causing maximum induction of chemotaxis incubated for 3 hrs by transwell migration assay; method in brief: as §1

T1 sequence (P61073 whole entry): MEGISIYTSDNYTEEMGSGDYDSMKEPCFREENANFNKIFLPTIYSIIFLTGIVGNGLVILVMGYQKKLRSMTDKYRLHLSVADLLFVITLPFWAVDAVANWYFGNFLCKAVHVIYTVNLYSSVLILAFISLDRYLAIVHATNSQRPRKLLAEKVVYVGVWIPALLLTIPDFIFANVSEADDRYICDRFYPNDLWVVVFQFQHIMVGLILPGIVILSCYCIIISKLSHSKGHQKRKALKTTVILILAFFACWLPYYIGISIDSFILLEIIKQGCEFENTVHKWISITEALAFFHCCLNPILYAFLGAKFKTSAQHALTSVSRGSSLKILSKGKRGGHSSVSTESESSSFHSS

SMILES | IC50 [1] | %max [2] | EC50 [3] | Emax [3] | Activity [4]
CC(C)C[C@H](NC(=O)[C@H](CO)NC(=O)[C@H](C/C=C/c1ccccc1)NC(=O)[C@@H]1CCCN1C(=O)[C@@H](N)CCCCN)C(=O)N[C@@H](CO)C(=O)N[C@@H](Cc1ccc(O)cc1)C(=O)N[C@@H](CCCNC(=N)N)C(=O)N[C@@H](CO)C(=O)N[C@@H](C)C(=O)NCCCC[C@H](NC(=O)[C@@H]1CSSC[C@H](NC(=O)[C@H](Cc2ccc3ccccc3c2)NC(=O)[C@H](CCCNC(=N)N)NC(=O)[C@@H](N)CCCNC(=N)N)C(=O)N[C@@H](Cc2ccc(O)cc2)C(=O)N[C@@H](CCCNC(=N)N)C(=O)N[C@@H](CCCCN)C(=O)N[C@H](CCCCN)C(=O)N2CCC[C@H]2C(=O)N[C@@H](Cc2ccc(O)cc2)C(=O)N[C@@H](CCCNC(=N)N)C(=O)N[C@@H](CCCNC(=N)N)C(=O)N1)C(=O)O | 31 nM | 70% | 50 nM | 70% | 10 nM
CC(C)C[C@H](NC(=O)[C@H](CO)NC(=O)[C@@H](NC(=O)[C@@H]1CCCN1C(=O)[C@@H](N)CCCCN)C(C)C)C(=O)N[C@@H](CO)C(=O)N[C@@H](Cc1ccc([N+](=O)[O-])cc1)C(=O)N[C@@H](CCCNC(=N)N)C(=O)N[C@@H](CO)C(=O)N[C@@H](C)C(=O)NCCCC[C@H](NC(=O)[C@@H]1CSSC[C@H](NC(=O)[C@H](Cc2ccc3ccccc3c2)NC(=O)[C@H](CCCNC(=N)N)NC(=O)[C@@H](N)CCCNC(=N)N)C(=O)N[C@@H](Cc2ccc(O)cc2)C(=O)N[C@@H](CCCNC(=N)N)C(=O)N[C@@H](CCCCN)C(=O)N[C@H](CCCCN)C(=O)N2CCC[C@H]2C(=O)N[C@@H](Cc2ccc(O)cc2)C(=O)N[C@@H](CCCNC(=N)N)C(=O)N[C@@H](CCCNC(=N)N)C(=O)N1)C(=O)O | 109 nM | 48% | 62 nM | 73% | 10 nM
CC(C)C[C@H](NC(=O)[C@H](CO)NC(=O)[C@@H](NC(=O)[C@@H]1CCCN1C(=O)[C@@H](N)CCCCN)C(C)C)C(=O)N[C@@H](CO)C(=O)N[C@@H](Cc1ccccc1)C(=O)N[C@@H](CCCNC(=N)N)C(=O)N[C@@H](CO)C(=O)N[C@@H](C)C(=O)NCCCC[C@H](NC(=O)[C@@H]1CSSC[C@H](NC(=O)[C@H](Cc2ccc3ccccc3c2)NC(=O)[C@H](CCCNC(=N)N)NC(=O)[C@@H](N)CCCNC(=N)N)C(=O)N[C@@H](Cc2ccc(O)cc2)C(=O)N[C@@H](CCCNC(=N)N)C(=O)N[C@@H](CCCCN)C(=O)N[C@H](CCCCN)C(=O)N2CCC[C@H]2C(=O)N[C@@H](Cc2ccc(O)cc2)C(=O)N[C@@H](CCCNC(=N)N)C(=O)N[C@@H](CCCNC(=N)N)C(=O)N1)C(=O)O | 69 nM | 16% | 65 nM | 41% | 10 nM
CC(C)C[C@H](NC(=O)[C@H](CO)NC(=O)[C@@H](NC(=O)[C@@H]1CCCN1C(=O)[C@@H](N)CCCCN)C(C)C)C(=O)N[C@@H](CO)C(=O)N[C@@H](Cc1ccc(O)cc1)C(=O)N[C@@H](CCCNC(=N)N)C(=O)N[C@@H](CO)C(=O)N[C@@H](C)C(=O)NCCCC[C@H](NC(=O)[C@@H]1CSSC[C@H](NC(=O)[C@H](Cc2ccc3ccccc3c2)NC(=O)[C@H](CCCNC(=N)N)NC(=O)[C@@H](N)CCCNC(=N)N)C(=O)N[C@@H](Cc2ccc(O)cc2)C(=O)N[C@@H](CCCNC(=N)N)C(=O)N[C@@H](CCCCN)C(=O)N[C@H](CCCCN)C(=O)N2CCC[C@H]2C(=O)N[C@@H](Cc2ccc(O)cc2)C(=O)N[C@@H](CCCNC(=N)N)C(=O)N[C@@H](CCCNC(=N)N)C(=O)N1)C(=O)O | 84 nM | 45% | 58 nM | 55% | 10 nM
